Data reported in ChEMBL document CHEMBL1143832, “EDP-420, a bicyclolide (bridged bicyclic macrolide), is active against Mycobacterium avium” (Antimicrob Agents Chemother, 2007).
Converted amounts (≈) assume the structure as drawn. The source made the active and inactive calls. The calls are words filed in the database; no cut-off is given here.

Assays:
Mycobacterium avium [1] = assay: Antimicrobial activity against macrolide-resistant Mycobacterium avium radiometric broth […] method; type: functional
Procedure, shortened: (§1)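 MAC clinical blood isolates from AIDS patients; 5–10 colonies from 7H11 agar into 7H9 broth, inoculum ~5 × 10^4 CFU/ml by McFarland no. 1. Radiometric (BACTEC) broth […], T100 analysis. Controls: undiluted drug-free, 1:100 and 1:1,000 diluted inoculum, boiled-bacteria vial. Observation ~7 days. MIC range, MIC50 and MIC90 reported (susceptible n = 24; resistant n = 6).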

Mycobacterium avium [2] = assay: Antimicrobial activity against macrolide-susceptible Mycobacterium avium by radiometric broth […] method; type: functional; procedure, shortened: as §1
[3] = test system: Mycobacterium avium complex sp.; assay: Antimicrobial activity against Mycobacterium avium complex 101 infected C57BL/6 beige mouse liver assessed as bacterial load at 100 mg/kg once daily 6 days a week for 4 weeks; type: functional
Procedure, shortened: (§2)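 Female C57BL/6 beige mice, about 20 g, infected intravenously with about 3 × 10^7 MAC 101. Baseline mice harvested at 1 week, when treatment started: once daily, 6 days/week, for 4 weeks, alongside diluent-treated controls. Liver and spleen homogenized, diluted and plated on 7H10 agar, with CFU counted after 10 days at 37°C and expressed per gram. Student's t test.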

[4] = test system: Mycobacterium avium complex sp.; assay: Antimicrobial activity against Mycobacterium avium complex 101 infected C57BL/6 beige mouse spleen assessed as bacterial load at 100 mg/kg once daily 6 days a week for 4 weeks; type: functional; procedure, shortened: as §2
[5] = test system: Mycobacterium avium complex sp.; assay: Antimicrobial activity against clarithromycin resistant-Mycobacterium avium complex 101 infected C57BL/6 beige mouse liver assessed as bacterial load at 100 mg/kg once daily 6 days a week for 4 weeks; type: functional
Procedure, shortened: (§3)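 Female beige mice (~20 g) infected intravenously with ~3 × 107 clarithromycin-resistant MAC 101 (from spleen of clarithromycin-treated MAC 101-infected mouse). Treatment started 1 week post-infection, once daily, 6 days/week, 4 weeks. Baseline mice harvested at 1 week; diluent-treated controls in parallel. Liver and spleen homogenized, diluted, plated on 7H10 agar, CFU counted after 10 days at 37°C. Mean CFU/g ± SEM.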

[6] = test system: Mycobacterium avium complex sp.; assay: Antimicrobial activity against clarithromycin resistant-Mycobacterium avium complex 101 infected C57BL/6 beige mouse spleen assessed as bacterial load at 100 mg/kg once daily 6 days a week for 4 weeks; type: functional; procedure, shortened: as §3
[7] = test system: Mycobacterium avium complex sp.; assay: Antimicrobial activity against Mycobacterium avium complex 101 infected C57BL/6 beige mouse spleen assessed as bacterial load at 40 mg/kg once daily 6 days a week for 4 weeks; type: functional; procedure, shortened: as §2
[8] = test system: Mycobacterium avium complex sp.; assay: Antimicrobial activity against Mycobacterium avium complex 101 infected C57BL/6 beige mouse liver assessed as bacterial load at 40 mg/kg once daily 6 days a week for 4 weeks; type: functional; procedure, shortened: as §2
[9] = test system: Mycobacterium avium complex sp.; assay: Antimicrobial activity against clarithromycin resistant-Mycobacterium avium complex 101 infected C57BL/6 beige mouse spleen assessed as bacterial load at 40 mg/kg once daily 6 days a week for 4 weeks; type: functional; procedure, shortened: as §3
[10] = test system: Mycobacterium avium complex sp.; assay: Antimicrobial activity against clarithromycin resistant-Mycobacterium avium complex 101 infected C57BL/6 beige mouse liver assessed as bacterial load at 40 mg/kg once daily 6 days a week for 4 weeks; type: functional; procedure, shortened: as §3
[11] = test system: Mycobacterium avium complex sp.; assay: Antibacterial activity against Mycobacterium avium complex 101 in U937 cells at 0.5 ug/ml after 4 days; conditions: U-937
[12] = Cmax in mouse serum at 15 mg/kg, po; type: ADME, organism-based; design: dose 15 mg/kg, route oral
[13] = test system: Mycobacterium avium complex sp.; assay: Antimicrobial activity against Mycobacterium avium complex 101 infected C57BL/6 beige mouse spleen assessed as bacterial load after 12 weeks; type: functional
[14] = Tmax in mouse serum at 15 mg/kg, po; type: ADME, organism-based; design: dose 15 mg/kg, route oral
[15] = test system: Mycobacterium avium complex sp.; assay: Antimicrobial activity against Mycobacterium avium complex 101 infected C57BL/6 beige mouse spleen assessed as bacterial load after 8 weeks; type: functional
[16] = Half life in mouse serum at 15 mg/kg, po; type: ADME, organism-based; design: dose 15 mg/kg, route oral

SMILES | MIC (Mycobacterium avium [1]) [µg/mL] | MIC50 (Mycobacterium avium [2]) [µg/mL] | MIC90 (Mycobacterium avium [2]) [µg/mL] | CFU [3] | CFU [4] | CFU [5] | CFU [6] | CFU [7] | CFU [8] | CFU [9] | CFU [10] | Activity [11] | Cmax [12] [ng/mL] | CFU [13] | Tmax [14] [h] | CFU [15] | half-life [16] [min]
CC[C@H]1OC(=O)[C@H](C)[C@@H](O[C@H]2C[C@@](C)(OC)[C@@H](O)[C@H](C)O2)[C@H](C)[C@@H](O[C@@H]2O[C@H](C)C[C@H](N(C)C)[C@H]2O)[C@](C)(O)C[C@@H](C)CN(C)[C@H](C)[C@@H](O)[C@]1(C)O [AZITHROMYCIN] | > 512 | 16 (≈ 21.4 µM) | 16 (≈ 21.4 µM) | – | – | – | – | – | – | – | – | – | – | – | – | – | –
CC[C@H]1OC(=O)[C@H](C)[C@@H](O[C@H]2C[C@@](C)(OC)[C@@H](O)[C@H](C)O2)[C@H](C)[C@@H](O[C@@H]2O[C@H](C)C[C@H](N(C)C)[C@H]2O)[C@](C)(OC)C[C@@H](C)C(=O)[C@H](C)[C@@H](O)[C@]1(C)O [CLARITHROMYCIN] | > 64 | 2 (≈ 2.67 µM) | 4 (≈ 5.35 µM) | 2.8 10^7/g | 6.6 10^7/g | 2.8 10^8/g | 8 10^8/g | – | – | – | – | – | – | – | – | – | –
O[C@@H](c1cc(C(F)(F)F)nc2c(C(F)(F)F)cccc12)[C@H]1CCCCN1 [MEFLOQUINE] | – | – | – | – | – | – | – | 4.8 10^7/g | 1.8 10^7/g | 4.6 10^7/g | 2.9 10^7/g | – | – | – | – | – | –
CC[C@H]1OC(=O)[C@H](C)C(=O)[C@H](C)[C@@H](O[C@@H]2O[C@H](C)C[C@H](N(C)C)[C@H]2O)[C@@]2(C)C[C@@H](C)/C(=N\C(C)=O)[C@H](C)[C@@H](OC/C(=N\OCc3ccc(-n4cccn4)nc3)CO2)[C@]1(C)O [MODITHROMYCIN] | 32 (≈ 38 µM) | 4 (≈ 4.76 µM) | 8 (≈ 9.51 µM) | 7.1 10^6/g | 1.2 10^7/g | 1.7 10^8/g | 5.7 10^8/g | – | – | 2.7 10^8/g | 2.5 10^8/g | Active | 2500 | 2.5 10^5/g | 1.5 | 2.3 10^5/g | 198
CC[C@H]1OC(=O)[C@H](C)C(=O)[C@H](C)[C@@H](O[C@@H]2O[C@H](C)C[C@H](N(C)C)[C@H]2O)[C@](C)(OC)C[C@@H](C)C(=O)[C@H](C)[C@H]2N(CCCCn3cnc(-c4cccnc4)c3)C(=O)O[C@]12C [TELITHROMYCIN] | – | 32 (≈ 39.4 µM) | > 64 | – | – | – | – | – | – | – | – | – | 5500 | – | 1 | – | 90
